{"source": "ChEMBL document CHEMBL2380221", "about": "“Discovery of novel STAT3 small molecule inhibitors via in silico site-directed fragment-based drug design” (J Med Chem, 2013)", "key": {"U2OS": {"tested_on": "U2OS", "test": "Cytotoxicity against human U2OS cells assessed as cell viability by MTT assay", "format": "functional, cell-based", "how_it_was_run": "(§1)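 RD2, RH30 and U2OS sarcoma cells were seeded at 3000 cells/well and incubated 24 h at 37 °C. Compounds were then added in triplicate at 0.1–10 or 0.1–20 μM in the presence of 10% FBS, from 20 mM DMSO stocks. IC50 was obtained by curve fitting.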"}, "[1]": {"test": "Cytotoxicity against human U373 cells assessed as cell viability after 72 hrs by MTT assay", "format": "functional, cell-based, U-373MG ATCC", "conditions": "U373 MG"}, "[2]": {"test": "Cytotoxicity against human U87 cells assessed as cell viability after 72 hrs by MTT assay", "format": "functional, cell-based, U-87MG ATCC", "conditions": "U-87 MG"}, "PANC-1": {"tested_on": "PANC-1", "test": "Cytotoxicity against human PANC1 cells assessed as cell viability after 72 hrs by MTT assay", "format": "functional, cell-based", "conditions": "PANC-1, 72 h"}, "SK-BR-3": {"tested_on": "SK-BR-3", "test": "Cytotoxicity against human SKBR3 cells assessed as cell viability after 72 hrs by MTT assay", "format": "functional, cell-based", "conditions": "SK-BR-3, 72 h"}, "MDA-MB-231 [3]": {"tested_on": "MDA-MB-231", "test": "Cytotoxicity against human MDA-MB-231 cells assessed as cell viability after 72 hrs by MTT assay", "format": "functional, cell-based", "conditions": "MDA-MB-231, 72 h"}, "[4]": {"target": "Signal transducer and activator of transcription 3 (Homo sapiens) (UniProt P40763)", "sequence (P40763 whole entry)": "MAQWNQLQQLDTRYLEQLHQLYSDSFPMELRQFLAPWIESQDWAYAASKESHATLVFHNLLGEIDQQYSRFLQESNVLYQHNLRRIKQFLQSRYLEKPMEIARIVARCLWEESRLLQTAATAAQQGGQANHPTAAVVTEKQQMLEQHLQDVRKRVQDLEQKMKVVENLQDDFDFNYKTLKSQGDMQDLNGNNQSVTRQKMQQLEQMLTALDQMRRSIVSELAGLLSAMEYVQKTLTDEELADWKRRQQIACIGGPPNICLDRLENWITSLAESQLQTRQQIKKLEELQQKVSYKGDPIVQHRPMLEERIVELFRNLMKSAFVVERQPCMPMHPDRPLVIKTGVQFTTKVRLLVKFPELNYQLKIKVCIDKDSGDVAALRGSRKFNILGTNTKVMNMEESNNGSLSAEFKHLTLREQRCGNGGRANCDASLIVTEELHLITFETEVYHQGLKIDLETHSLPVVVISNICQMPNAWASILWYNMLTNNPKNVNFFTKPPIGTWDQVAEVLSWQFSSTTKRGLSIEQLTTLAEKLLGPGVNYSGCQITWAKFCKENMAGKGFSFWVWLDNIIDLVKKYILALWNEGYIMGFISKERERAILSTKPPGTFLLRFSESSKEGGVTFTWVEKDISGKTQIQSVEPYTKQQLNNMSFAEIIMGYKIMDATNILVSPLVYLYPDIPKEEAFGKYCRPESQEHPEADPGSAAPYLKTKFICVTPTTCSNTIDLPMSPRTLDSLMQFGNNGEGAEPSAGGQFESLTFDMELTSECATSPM", "test": "Inhibition of IL6-induced STAT3 Y705 phosphorylation in human MCF7 cells at 0.5 to 2.5 uM incubated for 5 hrs prior to IL6 induction measured after 30 mins by Western blot analysis", "format": "cell-based", "how_it_was_run": "(§2)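 MCF-7 cells, which lack persistent P-STAT3, were allowed to adhere overnight and then serum-starved overnight. They were left untreated or pretreated with compound or DMSO for 5 h, then stimulated with IL-6 at 25 ng/mL. Cells were harvested 30 min later and probed for P-STAT3 (Tyr705) and STAT3 by Western blot using RIPA lysates and ECL.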"}, "SJRH30 [5]": {"tested_on": "SJRH30", "test": "Effect on total STAT3 expression in human Rh30 cells at 0.5 to 2.5 uM after 16 hrs by Western blot analysis", "format": "functional, cell-based", "how_it_was_run": "(§3)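 RH30 cells at 60–80% confluence in 10% FBS were treated with compound or DMSO for 16 h. Whole-cell extracts were made in cold RIPA buffer with protease and phosphatase inhibitor cocktails. Extracts were run on SDS-PAGE and transferred to PVDF. Blots were probed for P-STAT3 (Tyr705) and total STAT3 with primary antibody 1:1,000 and HRP secondary 1:10000, then detected by ECL.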"}, "[6]": {"target": "Signal transducer and activator of transcription 3 (Homo sapiens) (UniProt P40763)", "test": "Inhibition of constitutive STAT3 Y705 phosphorylation in human Rh30 cells after 16 hrs by Western blot analysis", "format": "cell-based", "how_it_was_run": "as §3"}, "[7]": {"test": "Cytotoxicity against human RD2 cells assessed as cell viability by MTT assay", "format": "functional, cell-based", "how_it_was_run": "as §1"}, "[8]": {"test": "Cytotoxicity against human Rh30 cells assessed as cell viability by MTT assay", "format": "functional, cell-based", "conditions": "SJRH30", "how_it_was_run": "as §1"}, "MDA-MB-231 [9]": {"tested_on": "MDA-MB-231", "test": "Antitumor activity against human MDA-MB-231 cells xenografted in Harlan athymic nude mouse assessed as decrease in tumor size at 5 mg/kg, ip measured for 21 days", "format": "functional, organism-based", "design": "dose 5 mg/kg", "how_it_was_run": "(§4)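 Female athymic nude mice, 6 weeks old, received 5 × 10^6 MDA-MB-231 cells subcutaneously in the flank. After tumors developed, they were split into two groups of eight tumors each: DMSO vehicle control, or 5 mg/kg IP. The drug was formulated in Cremaphor, DMSO and 5% dextrose. Tumor L and W were measured by caliper every other day. Volume = 0.5236 × L × W2. Treatment lasted 21 days.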"}, "[10]": {"target": "T1, Signal transducer and activator of transcription 1-alpha/beta (Homo sapiens) (UniProt P42224)", "T1 sequence (whole entry)": "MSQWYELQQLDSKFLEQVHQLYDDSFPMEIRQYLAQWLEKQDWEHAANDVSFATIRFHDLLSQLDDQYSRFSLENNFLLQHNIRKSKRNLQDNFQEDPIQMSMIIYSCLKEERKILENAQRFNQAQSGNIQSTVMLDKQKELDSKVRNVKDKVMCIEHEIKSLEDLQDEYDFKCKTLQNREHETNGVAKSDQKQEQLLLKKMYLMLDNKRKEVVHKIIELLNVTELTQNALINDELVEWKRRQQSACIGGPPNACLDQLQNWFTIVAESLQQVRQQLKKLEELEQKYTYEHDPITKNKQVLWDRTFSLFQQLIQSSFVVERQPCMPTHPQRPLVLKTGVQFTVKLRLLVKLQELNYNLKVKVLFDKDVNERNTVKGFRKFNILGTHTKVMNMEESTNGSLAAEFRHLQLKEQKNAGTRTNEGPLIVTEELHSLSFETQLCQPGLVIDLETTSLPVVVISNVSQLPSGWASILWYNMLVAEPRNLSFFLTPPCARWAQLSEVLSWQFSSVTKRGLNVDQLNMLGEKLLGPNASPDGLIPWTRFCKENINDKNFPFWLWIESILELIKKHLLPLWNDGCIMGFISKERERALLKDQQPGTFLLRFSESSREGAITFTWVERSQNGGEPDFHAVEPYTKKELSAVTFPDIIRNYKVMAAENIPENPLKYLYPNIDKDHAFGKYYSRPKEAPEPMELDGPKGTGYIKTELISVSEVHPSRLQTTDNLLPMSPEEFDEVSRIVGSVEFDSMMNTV", "test": "Inhibition of IFN-gamma-induced STAT1 Y701 phosphorylation in human DAOY cells at 1 to 5 uM incubated for 2 hrs prior to IFN-gamma induction measured after 30 mins by Western blot analysis", "format": "cell-based", "how_it_was_run": "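DAOY cells were serum-starved overnight and left untreated or treated with 1–5 μM compound or DMSO for 2 h. They were then stimulated with IFN-γ at 50 ng/mL and harvested 30 min later. STAT1 phosphorylation was analyzed by Western blot from RIPA lysates, with ECL detection.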"}, "[11]": {"target": "Signal transducer and activator of transcription 3 (Homo sapiens) (UniProt P40763)", "test": "Inhibition of IL6-induced STAT3 Y705 phosphorylation in human DAOY cells at 1 to 5 uM incubated for 2 hrs prior to IL6 induction measured after 30 mins by Western blot analysis", "format": "cell-based", "how_it_was_run": "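DAOY medulloblastoma cells were allowed to adhere, then serum-starved overnight. They were left untreated or pretreated with 1–5 μM compound or DMSO for 2 h, then stimulated with IL-6. Cells were harvested 30 min after stimulation. P-STAT3 (Tyr705) and STAT3 were detected by Western blot from RIPA lysates, with ECL detection.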"}, "[12]": {"target": "Signal transducer and activator of transcription 3 (Homo sapiens) (UniProt P40763)", "test": "Inhibition of IL6-induced STAT3 Y705 phosphorylation in human MCF7 cells at 0.25 to 1 uM incubated for 5 hrs prior to IL6 induction measured after 30 mins by Western blot analysis", "format": "cell-based", "how_it_was_run": "as §2"}, "[13]": {"target": "Signal transducer and activator of transcription 3 (Homo sapiens) (UniProt P40763)", "test": "Inhibition of constitutive STAT3 Y705 phosphorylation in human EW8 cells assessed as appearance of cleaved caspase 3 at 0.5 to 1 uM after 8 hrs by Western blot analysis", "format": "cell-based", "how_it_was_run": "(§5)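 EW8 Ewing's sarcoma cells were treated with 0.5–1 μM compound or DMSO for 8 h, in 10% FBS at 60–80% confluence. Whole-cell RIPA lysates were analyzed by SDS-PAGE and PVDF Western blot, with primary antibody 1:1,000, HRP secondary 1:10000 and ECL detection. Blots were probed for P-STAT3, total STAT3, phosphorylated ERK1/2 and cleaved caspase 3.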"}, "[14]": {"target": "Mitogen-activated protein kinase; ERK1/ERK2 (Homo sapiens) (UniProt P27361+P28482)", "sequence (P27361 whole entry, looked up)": "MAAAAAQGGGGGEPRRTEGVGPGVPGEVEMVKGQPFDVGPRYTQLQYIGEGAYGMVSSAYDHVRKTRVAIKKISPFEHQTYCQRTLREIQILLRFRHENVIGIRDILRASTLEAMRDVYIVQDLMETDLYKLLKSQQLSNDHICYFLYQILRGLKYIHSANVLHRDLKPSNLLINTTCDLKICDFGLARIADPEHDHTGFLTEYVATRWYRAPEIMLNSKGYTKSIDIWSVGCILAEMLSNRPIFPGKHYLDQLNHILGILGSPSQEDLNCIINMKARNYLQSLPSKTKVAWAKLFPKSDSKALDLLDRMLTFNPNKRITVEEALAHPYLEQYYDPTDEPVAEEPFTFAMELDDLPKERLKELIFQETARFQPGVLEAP", "sequence (P28482 whole entry, looked up)": "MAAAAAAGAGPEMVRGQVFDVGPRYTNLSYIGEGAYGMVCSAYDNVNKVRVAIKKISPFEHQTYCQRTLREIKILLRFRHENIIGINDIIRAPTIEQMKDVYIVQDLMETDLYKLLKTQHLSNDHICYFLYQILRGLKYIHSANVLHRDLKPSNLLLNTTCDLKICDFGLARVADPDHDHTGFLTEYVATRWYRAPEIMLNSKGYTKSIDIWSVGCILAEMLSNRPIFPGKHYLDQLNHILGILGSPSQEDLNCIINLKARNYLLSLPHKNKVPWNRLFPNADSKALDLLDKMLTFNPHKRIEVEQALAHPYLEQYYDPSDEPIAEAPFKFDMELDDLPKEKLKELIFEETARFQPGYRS", "test": "Inhibition of ERK1/2 phosphorylation in human EW8 cells at 0.5 to 1 uM after 8 hrs by Western blot analysis", "format": "cell-based", "how_it_was_run": "as §5"}, "MDA-MB-231 [15]": {"tested_on": "MDA-MB-231", "test": "Antitumor activity against human MDA-MB-231 cells xenografted in Harlan athymic nude mouse assessed as tumor growth inhibition at 5 mg/kg, ip measured for 21 days", "format": "functional, organism-based", "design": "dose 5 mg/kg", "how_it_was_run": "as §4"}, "EW8": {"tested_on": "EW8", "test": "Effect on total STAT3 expression in human EW8 cells at 0.5 to 1 uM after 8 hrs by Western blot analysis", "format": "functional, cell-based", "how_it_was_run": "as §5"}, "SJRH30 [16]": {"tested_on": "SJRH30", "test": "Effect on total STAT3 expression in human Rh30 cells at 0.25 to 1 uM after 16 hrs by Western blot analysis", "format": "functional, cell-based", "how_it_was_run": "as §3"}, "[17]": {"target": "Signal transducer and activator of transcription 3 (Homo sapiens) (UniProt P40763)", "test": "Inhibition of constitutive STAT3 Y705 phosphorylation in human EW8 cells after 8 hrs by Western blot analysis", "format": "cell-based", "how_it_was_run": "as §5"}}, "note": "Active and inactive are the calls of the source. No cut-off for these calls is given here.", "data": [{"smiles": "O=C1C(Nc2ccccc2)=CC2=NS(=O)(=O)c3cccc1c32", "values": [{"measurement": "IC50", "setting": "U2OS", "result": 5000, "unit": "nM"}]}, {"smiles": "NS(=O)(=O)c1cccc2c1C(=O)c1cccc(O)c1C2=O", "values": [{"measurement": "IC50", "setting": "[1]", "result": 160, "unit": "nM"}, {"measurement": "IC50", "setting": "[2]", "result": 160, "unit": "nM"}, {"measurement": "IC50", "setting": "PANC-1", "result": 160, "unit": "nM"}, {"measurement": "IC50", "setting": "SK-BR-3", "result": 160, "unit": "nM"}, {"measurement": "IC50", "setting": "MDA-MB-231 [3]", "result": 160, "unit": "nM"}]}, {"smiles": "O=C1C(Nc2ccc([N+](=O)[O-])cc2Cl)=CC2=NS(=O)(=O)c3cccc1c32", "values": [{"measurement": "inhibition", "setting": "[4]", "result": "Active"}, {"measurement": "Activity", "setting": "SJRH30 [5]", "result": "inactive"}, {"measurement": "inhibition", "setting": "[6]", "result": "Dose-dependent effect"}, {"measurement": "IC50", "setting": "[7]", "result": 2560, "unit": "nM"}, {"measurement": "IC50", "setting": "[8]", "result": 1140, "unit": "nM"}, {"measurement": "IC50", "setting": "U2OS", "result": 1390, "unit": "nM"}]}, {"smiles": "NS(=O)(=O)c1cccc2c1C(=O)C=C(Nc1ccccc1)C2=O", "values": [{"measurement": "IC50", "setting": "U2OS", "result": "> 5000", "unit": "nM"}]}, {"smiles": "O=C1C(Nc2ccc3ccccc3c2)=CC2=NS(=O)(=O)c3cccc1c32", "values": [{"measurement": "IC50", "setting": "U2OS", "result": 2500, "unit": "nM"}]}, {"smiles": "NS(=O)(=O)c1cccc2c1C(=O)C=C(Nc1cccnc1)C2=O", "values": [{"measurement": "Activity", "setting": "MDA-MB-231 [9]", "result": "Active"}, {"measurement": "inhibition", "setting": "[10]", "result": "inactive"}, {"measurement": "inhibition", "setting": "[11]", "result": "Active"}, {"measurement": "inhibition", "setting": "[12]", "result": "Active"}, {"measurement": "inhibition", "setting": "[13]", "result": "Active"}, {"measurement": "inhibition", "setting": "[14]", "result": "inactive"}, {"measurement": "TGI", "setting": "MDA-MB-231 [15]", "result": "Active"}, {"measurement": "Activity", "setting": "EW8", "result": "inactive"}, {"measurement": "Activity", "setting": "SJRH30 [16]", "result": "inactive"}, {"measurement": "inhibition", "setting": "[17]", "result": "Dose-dependent effect"}, {"measurement": "inhibition", "setting": "[6]", "result": "Dose-dependent effect"}, {"measurement": "IC50", "setting": "[7]", "result": 1390, "unit": "nM"}, {"measurement": "IC50", "setting": "[8]", "result": 550, "unit": "nM"}, {"measurement": "IC50", "setting": "U2OS", "result": 500, "unit": "nM"}]}]}
